In ChEMBL document CHEMBL3813699, “Structure-Activity Relationships of a Diverse Class of Halogenated Phenazines That Targets Persistent, Antibiotic-Tolerant Bacterial Biofilms and Mycobacterium tuberculosis” (J Med Chem, 2016):
Values after ≈ are worked out from the molar mass of the structure shown. Active and inactive are the calls of the source. The rule behind the calls is not given here.

What was measured:
Staphylococcus aureus [1] = test: Antibiofilm activity against methicillin-resistant Staphylococcus aureus isolate 2 assessed as biofilm eradication incubated for 24 hrs by CBD assay; type: functional; details: for MBC: Staphylococcus aureus, isolate 2, 24 h
How it was run: (§1)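 Calgary Biofilm Device: pegs inoculated with mid-log culture diluted 1,000-fold in TSB + 0.5% glucose, 24 h 37 °C; washed pegs challenged with 2-fold dilutions 24 h 37 °C; pegs moved to fresh TSBG 24 h; MBEC = lowest concentration leaving no turbidity; 2–6 independent experiments.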

Staphylococcus aureus [2] = test: Ratio of MBEC to MBC for methicillin-resistant Staphylococcus aureus clinical isolate 2 biofilm eradication; type: functional
How it was run: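 From the same CBD challenge plate, MBC taken by subculturing 20 µL into 180 µL TSBG overnight at 37 °C (no turbidity); MBEC from recovered pegs in fresh TSBG 24 h; ratio MBEC:MBC against MRSA-2.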

Enterococcus faecium [3] = test: Antibiofilm activity against […]-resistant Enterococcus faecium ATCC 700221 assessed as biofilm eradication incubated for 24 hrs by CBD assay; type: functional; details: for MBC: Enterococcus faecium, ATCC 700221, 24 h; how it was run: as §1
Staphylococcus aureus [4] = test: Antibacterial activity against methicillin-resistant Staphylococcus aureus BAA-1707 incubated for 16 to 18 hrs by broth microdilution method; type: functional
[5] = Aqueous solubility of compound in media after 16 hrs; type: physicochemical
[6] = tested on: Staphylococcus epidermidis; test: Antibiofilm activity against methicillin-resistant Staphylococcus epidermidis ATCC 35984 assessed as reduction in persister cells level within biofilms MBEC incubated for 24 hrs by CBD assay; type: functional; set-up: scale not given: the % may be the effect or the level left
How it was run: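 After CBD challenge and recovery, pegs sonicated 30 min in PBS and plated to count viable biofilm cells (CFU/mL) at and below MBEC.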

Staphylococcus aureus [7] = test: Antibacterial activity against methicillin-resistant Staphylococcus aureus clinical isolate 2 incubated for 16 hrs by broth microdilution method; type: functional; details: isolate 2, 16 h
[8] = Induction of hemolysis in human RBC at 200 uM incubated for 1 hr; type: cell-based, Erythrocyte; details: red blood cells, read-out: Activity
How it was run: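 Human RBCs (EDTA), washed three times in Tris-buffered saline pH 7.2; 2% hRBC with compound at final 200 µM, 1 h 37 °C; supernatant OD405; % hemolysis relative to DMSO (0%) and Triton X (100%).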

[9] = tested on: Staphylococcus epidermidis; test: Antibacterial activity against Staphylococcus epidermidis ATCC 12228 incubated for 16 to 18 hrs by broth microdilution method; type: functional
[10] = tested on: Mycobacterium tuberculosis; test: Antibacterial activity against Mycobacterium tuberculosis H37Ra ATCC 25177 after 7 days by two-fold serial dilution method; type: functional; details: H37Ra ATCC 25177, 168 h
Enterococcus faecium [11] = test: Antibacterial activity against vancomycin-resistant Enterococcus faecium ATCC 700221 incubated for 16 to 18 hrs by broth microdilution method; type: functional
[12] = tested on: Staphylococcus epidermidis; test: Antibacterial activity against methicillin-resistant Staphylococcus epidermidis ATCC 35984 incubated for 16 to 18 hrs by broth microdilution method; type: functional
Staphylococcus aureus [13] = test: Antibacterial activity against methicillin-resistant Staphylococcus aureus BAA-44 incubated for 16 to 18 hrs by broth microdilution method; type: functional
Staphylococcus aureus [14] = test: Antibacterial activity against methicillin-resistant Staphylococcus aureus clinical isolate 2 incubated for 16 to 18 hrs by broth microdilution method; type: functional
[15] = tested on: Staphylococcus epidermidis; test: Antibiofilm activity against methicillin-resistant Staphylococcus epidermidis ATCC 35984 assessed as biofilm eradication at 0.1 to 10 uM incubated for 24 hrs by live/dead staining-based fluorescence microscopic analysis; type: functional, organism-based
How it was run: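 MRSE 35984 mid-log culture diluted 1:1,000, biofilm grown 24 h at 37 °C on glass dish, saline wash, treated in fresh media 0.1, 1, 10 µM for 24 h at 37 °C; DMSO negative control; Live/Dead stain 15 min dark, paraformaldehyde fixed, fluorescence microscopy.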

HeLa [16] = test: Cytotoxicity against human HeLa cells assessed as cell death at 50 uM after 24 hrs by LDH release assay; type: cell-based
How it was run: (§2)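 HeLa in DMEM + 10% FBS, 37 °C 5% CO2, at 70–80% confluence treated with 25, 50, 100 µM for 24 h; DMSO vehicle; Triton X-100 2% v/v max-LDH control, medium-only negative; supernatant with LDH reaction mix 30 min room temperature, stopped, absorbance 490 nm.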

[17] = tested on: Staphylococcus epidermidis; test: Antibacterial activity against methicillin-resistant Staphylococcus epidermidis ATCC 35984 assessed as biofilm eradication incubated for 24 hrs by CBD assay; type: functional; details: for MBC: Staphylococcus epidermidis, ATCC 35984, 24 h; how it was run: as §1
HeLa [18] = test: Cytotoxicity against human HeLa cells after 24 hrs by LDH release assay; type: cell-based; how it was run: as §2
Staphylococcus aureus [19] = test: Antibacterial activity against methicillin-resistant Staphylococcus aureus clinical isolate 2 incubated for 16 hrs by broth microdilution method in presence of Cu2+; type: functional; details: isolate 2, 16 h
HeLa [20] = test: Cytotoxicity against human HeLa cells assessed as induction of cell death at 100 uM after 24 hrs by LDH release assay; type: cell-based; how it was run: as §2
[21] = Dissociation constant, pKa of compound; type: physicochemical
[22] = Metal chelating activity assessed as insoluble Cu2+-compound complex formation by UV-vis spectroscopic analysis; type: physicochemical
How it was run: (§3)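 UV-vis monitoring after adding 0.5 equivalents CuSO4 or ammonium iron(II) sulfate to stirred 10 mM ligand in DMSO; Cu stoichiometry from free ligand remaining after 2 h room-temperature stirring with varying CuSO4 in methanol, filtered, redissolved in DMSO, A440 against calibration curve.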

Staphylococcus aureus [23] = test: Antibacterial activity against methicillin-resistant Staphylococcus aureus clinical isolate 2 incubated for 16 hrs by broth microdilution method in presence of Fe2+; type: functional; details: isolate 2, 16 h
Staphylococcus aureus [24] = test: Antibacterial activity against methicillin-resistant Staphylococcus aureus clinical isolate 2 incubated for 16 hrs by broth microdilution method in presence of thiourea; type: functional, organism-based
Staphylococcus aureus [25] = test: Antibacterial activity against Staphylococcus aureus ATCC 25923 incubated for 16 to 20 hrs by broth microdilution method; type: functional
Staphylococcus aureus [26] = test: Antibiofilm activity against methicillin-resistant Staphylococcus aureus BAA-1707 assessed as biofilm eradication incubated for 24 hrs by CBD assay; type: functional; how it was run: as §1
[27] = Metal chelating activity assessed as soluble Fe2+-compound complex formation by UV-vis spectroscopic analysis; type: physicochemical; how it was run: as §3
[28] = tested on: Staphylococcus epidermidis; test: Antibacterial activity against Staphylococcus epidermidis ATCC 12228 incubated for 16 to 20 hrs by broth microdilution method; type: functional
Staphylococcus aureus [29] = test: Antibiofilm activity against methicillin-resistant Staphylococcus aureus BAA-44 assessed as biofilm eradication incubated for 24 hrs by CBD assay; type: functional; how it was run: as §1
Staphylococcus aureus [30] = test: Antibacterial activity against methicillin-resistant Staphylococcus aureus clinical isolate 2 incubated for 16 hrs by broth microdilution method in presence of ascorbic acid; type: functional, organism-based
Staphylococcus aureus [31] = test: Antibacterial activity against methicillin-resistant Staphylococcus aureus clinical isolate 2 incubated for 16 hrs by broth microdilution method in presence of MnTBAP; type: functional, organism-based

Structure (SMILES)	MBEC (Staphylococcus aureus [1]) [µM]	MBC (Staphylococcus aureus [1]) [µM]	MBEC (Enterococcus faecium [3]) [µM]	MBC (Enterococcus faecium [3]) [µM]	MIC (Staphylococcus aureus [4]) [µM]	solubility at 16 h [5] [µM]	MIC (Staphylococcus aureus [7]) [µM]	hemolysis at 1 h, 200 µM [8] [%]	MIC [9] [µM]	MIC [10] [µM]	MIC (Enterococcus faecium [11]) [µM]	MIC [12] [µM]	MIC (Staphylococcus aureus [13]) [µM]	MIC (Staphylococcus aureus [14]) [µM]	MBEC [17] [µM]	MBC [17] [µM]	IC50 (HeLa [18]) [µM]	MIC (Staphylococcus aureus [19]) [µM]	further results
C[C@H]1c2cccc(O)c2C(=O)C2=C(O)[C@]3(O)C(=O)C(C(N)=O)=C(O)[C@@H](N(C)C)[C@@H]3[C@@H](O)[C@@H]21.O [DOXYCYCLINE]	46.9	2																	Ratio (Staphylococcus aureus [2]): >23
Oc1c(Br)cc(I)c2nc3cc(Cl)c(Cl)cc3nc12	9.38	3.13 (≈ 1.47 µg/mL)	0.2	0.2 (≈ 0.094 µg/mL)	0.3 (≈ 0.141 µg/mL)	200 (≈ 94 µg/mL)	6.25 (≈ 2.94 µg/mL)	2.7	0.1 (≈ 0.047 µg/mL)	12.5 (≈ 5.87 µg/mL)	0.1 (≈ 0.047 µg/mL)	3.13 (≈ 1.47 µg/mL)	3.13 (≈ 1.47 µg/mL)	3.13 (≈ 1.47 µg/mL)	2.35	1.56 (≈ 0.733 µg/mL)	> 50	100	Activity [6]: >99.99%; Activity [15]: Active; Activity (HeLa [16]): Non-toxic; Activity (HeLa [20]): 70%
Oc1ccc(Br)c2nc3cc(Cl)c(Cl)cc3nc12			25	100 (≈ 34.4 µg/mL)	0.3 (≈ 0.103 µg/mL)	200 (≈ 68.8 µg/mL)	0.78 (≈ 0.268 µg/mL)	2.7	3.13 (≈ 1.08 µg/mL)	3.13 (≈ 1.08 µg/mL)	6.25 (≈ 2.15 µg/mL)	1.56 (≈ 0.537 µg/mL)	1.17 (≈ 0.402 µg/mL)	0.78 (≈ 0.268 µg/mL)	100	37.5 (≈ 12.9 µg/mL)	> 100		pKa [21]: 8.42
Oc1c(Br)cc(Br)c2nc3ccccc3nc12	93.8	15.6 (≈ 5.52 µg/mL)						≤ 1		25 (≈ 8.85 µg/mL)	6.25 (≈ 2.21 µg/mL)				250	23.5 (≈ 8.32 µg/mL)	> 100	75	Activity [22]: Active; MIC (Staphylococcus aureus [23]): 3.13 µM; Activity (Staphylococcus aureus [24]): Active; MIC (Staphylococcus aureus [25]): 0.78 µM (≈ 0.276 µg/mL); MBEC (Staphylococcus aureus [26]): 375 µM; MBC (Staphylococcus aureus [26]; Staphylococcus aureus, BAA-1707, 24 h): 62.5 µM (≈ 22.1 µg/mL); Activity [27]: Active; MIC [28]: 0.27 µg/mL (≈ 0.763 µM); MBEC (Staphylococcus aureus [29]): 188 µM; MBC (Staphylococcus aureus [29]; Staphylococcus aureus, BAA-44, 24 h): 62.5 µM (≈ 22.1 µg/mL); Activity (Staphylococcus aureus [30]): Active; Activity (Staphylococcus aureus [31]): Active
